Results reported in ChEMBL document CHEMBL1142496, “Studies on enzyme-cleavable dialkoxymethyl-cyclosaligenyl-2',3'-dideoxy-2',3'-didehydrothymidine monophosphates” (J Med Chem, 2008).

Legend:
[1] = tested on: Human immunodeficiency virus 2; test: Antiviral activity against HIV2 in thymidine kinase deficient human CEM/TK- cellss; type: functional, organism-based; conditions: Human immunodeficiency virus 2, CEM-TK(-)
Method in brief: (§1)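 Anti-HIV assay in T-lymphocytes: wild-type CEM/0 cells infected with HIV-1 or HIV-2, and thymidine kinase-deficient CEM/TK⁻ cells infected with HIV-2. Cells grown in RPMI-1640 with 10% heat-inactivated fetal calf serum. Read-out is the 50% effective concentration, given as the mean of two to three independent experiments.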

[2] = Stability in RPMI-1640 medium containing 10% heat inactivated fetal calf serum at pH 7.6 assessed as hydrolysis half life; type: physicochemical; conditions: cattle, RPMI-1640 medium with 10% heat-inactivated fetal calf serum
Method in brief: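 Stability in RPMI-1640 culture medium with 10% fetal calf serum heat-inactivated for 30 min at 56 °C (pH 7.6). Handled like the cell-extract incubations, with medium in place of extract; triester half-life and formyl-product formation followed by HPLC.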

[3] = Cytostatic activity against human wild type CEM/0 cellss; type: cell-based, CCRF-CEM; conditions: wild-type CEM/0 cells
Method in brief: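 Cytostatic activity on T-lymphocyte CEM cultures, reported as the 50% cytostatic concentration.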

[4] = tested on: Human immunodeficiency virus 2; test: Antiviral activity against HIV2 in human wild type CEM/0 cellss; type: functional, organism-based; conditions: Human immunodeficiency virus 2, CCRF-CEM; method in brief: as §1
[5] = tested on: Human immunodeficiency virus 1; test: Antiviral activity against HIV1 in human wild type CEM/0 cellss; type: functional, organism-based; conditions: Human immunodeficiency virus 1, CCRF-CEM; method in brief: as §1
[6] = Stability in aqueous 25 mM phosphate buffer at pH 7.6 assessed as hydrolysis half life; type: physicochemical
Method in brief: (§2)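 Chemical stability in aqueous 25 mM phosphate buffer at pH 7.3 or 7.6. Triester cleavage followed by HPLC; half-life refers to disappearance of the intact triester.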

[7] = Stability in aqueous 25 mM phosphate buffer at pH 7.3 assessed as hydrolysis half life; type: physicochemical; method in brief: as §2
[8] = tested on: Human immunodeficiency virus; test: Antiviral activity against HIV; type: functional, organism-based; conditions: Human immunodeficiency virus 1; method in brief: as §1
[9] = Stability in human CEM cells extracts at pH 6.9 assessed as hydrolysis half life; type: ADME, CCRF-CEM; conditions: CEM cell extracts
Method in brief: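 Enzymatic stability assay: triesters incubated in CEM cell extracts (pH 6.9) over varied incubation times. Acetic acid was not used to stop the reaction for acid-sensitive compounds. Samples analysed by HPLC to give the half-life of triester cleavage.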

SMILES | EC50 [1] | half-life [2] | CC50 [3] | EC50 [4] | EC50 [5] | half-life [6] | half-life [7] | EC50 [8] | half-life [9]
Cc1cn([C@H]2C=C[C@@H](COP3(=O)OCc4cc(C=O)cc(C(C)(C)C)c4O3)O2)c(=O)[nH]c1=O (stereo not given in full) | 15 µM | 1.5 h | 33 µM | 1 µM | 0.39 µM | 1.1 h | 1 h | – | –
Cc1cc(C=O)cc2c1OP(=O)(OC[C@@H]1C=C[C@H](n3cc(C)c(=O)[nH]c3=O)O1)OC2 (stereo not given in full) | 4.5 µM | 0.7 h | 82 µM | 1.27 µM | 0.45 µM | 0.35 h | – | – | –
Cc1cccc2c1OP(=O)(OC[C@@H]1C=C[C@H](n3cc(C)c(=O)[nH]c3=O)O1)OC2 (stereo not given in full) | – | – | – | – | – | – | – | 0.1 µM | –
CC(=O)OC(OC(C)=O)c1cc2c(c(C(C)(C)C)c1)OP(=O)(OC[C@@H]1C=C[C@H](n3cc(C)c(=O)[nH]c3=O)O1)OC2 (stereo not given in full) | 0.78 µM | 2.8 h | 19 µM | 0.8 µM | 0.65 µM | 2.6 h | 7.9 h | – | 0.15 h
CC(=O)OC(OC(C)=O)c1cc(C)c2c(c1)COP(=O)(OC[C@@H]1C=C[C@H](n3cc(C)c(=O)[nH]c3=O)O1)O2 (stereo not given in full) | 6.3 µM | 1.5 h | 44 µM | 0.7 µM | 0.5 µM | 1.9 h | – | – | –
Cc1cn([C@H]2C=C[C@@H](CO[P@@]3(=O)OCc4cc(C(OC(=O)C(C)C)OC(=O)C(C)C)cc(C(C)(C)C)c4O3)O2)c(=O)[nH]c1=O | 3.6 µM | 4.5 h | 40 µM | 1.9 µM | 0.89 µM | 2.9 h | 3.8 h | – | 0.8 h
CC(=O)OC(OC(C)=O)c1cc2c(c(C(C)(C)C)c1)O[P@](=O)(OC[C@@H]1C=C[C@H](n3cc(C)c(=O)[nH]c3=O)O1)OC2 | 0.29 µM | 2.9 h | 17 µM | 0.75 µM | 0.54 µM | 2.7 h | 7.9 h | – | 0.3 h
CC(=O)OC(OC(C)=O)c1cc2c(c(C(C)(C)C)c1)O[P@@](=O)(OC[C@@H]1C=C[C@H](n3cc(C)c(=O)[nH]c3=O)O1)OC2 | 3.9 µM | 2.8 h | 51 µM | 0.84 µM | 1.1 µM | 2.4 h | 8.3 h | – | 0.15 h
Cc1cn([C@H]2C=C[C@@H](CO[P@@]3(=O)OCc4cc(C=O)cc(C(C)(C)C)c4O3)O2)c(=O)[nH]c1=O | 10 µM | 1.6 h | 41 µM | 1.4 µM | 0.81 µM | 0.3 h | 1 h | – | –
Cc1cn([C@H]2C=C[C@@H](CO[P@]3(=O)OCc4cc(C=O)cc(C(C)(C)C)c4O3)O2)c(=O)[nH]c1=O | 2.6 µM | 1.7 h | 27 µM | 0.69 µM | 0.16 µM | 1.3 h | 1.3 h | – | –
Cc1cn([C@H]2C=C[C@@H](COP3(=O)OCc4cc(C(C)(C)C)ccc4O3)O2)c(=O)[nH]c1=O (stereo not given in full) | – | – | – | – | – | – | 7.2 h | – | –
Cc1cc(C=O)c2c(c1)COP(=O)(OC[C@@H]1C=C[C@H](n3cc(C)c(=O)[nH]c3=O)O1)O2 (stereo not given in full) | 29 µM | 0.3 h | 29 µM | 1.4 µM | 3.6 µM | 0.3 h | 0.25 h | – | –
CC(=O)OC(OC(C)=O)c1cc(C)cc2c1OP(=O)(OC[C@@H]1C=C[C@H](n3cc(C)c(=O)[nH]c3=O)O1)OC2 (stereo not given in full) | 6.5 µM | 1.5 h | 19 µM | 1 µM | 0.52 µM | 1.1 h | 3.2 h | – | 0.25 h
Cc1cc(C(OC(=O)C(C)C)OC(=O)C(C)C)cc2c1OP(=O)(OC[C@@H]1C=C[C@H](n3cc(C)c(=O)[nH]c3=O)O1)OC2 (stereo not given in full) | > 10 µM | 1.6 h | 20 µM | 0.95 µM | 1.6 µM | 1.1 h | 1.3 h | – | 0.5 h
Cc1cn([C@H]2C=C[C@@H](CO[P@]3(=O)OCc4cc(C(OC(=O)C(C)C)OC(=O)C(C)C)cc(C(C)(C)C)c4O3)O2)c(=O)[nH]c1=O | 1.4 µM | 5.7 h | 14 µM | 0.85 µM | 0.72 µM | 2.5 h | 3.3 h | – | 1 h
Cc1cn([C@H]2C=C[C@@H](COP3(=O)OCc4cc(C(OC(=O)C(C)C)OC(=O)C(C)C)cc(C(C)(C)C)c4O3)O2)c(=O)[nH]c1=O (stereo not given in full) | 2.4 µM | 5.9 h | 20 µM | 2 µM | 0.53 µM | 2.7 h | 3.5 h | – | 1 h
Cc1cn([C@H]2C=C[C@@H](COP3(=O)OCc4cc(C(C)(C)C)cc(C=O)c4O3)O2)c(=O)[nH]c1=O (stereo not given in full) | 5.1 µM | 0.3 h | 8.8 µM | 1 µM | 0.99 µM | 0.1 h | 0.25 h | – | –
CC(=O)OC(OC(C)=O)c1cc(C(C)(C)C)cc2c1OP(=O)(OC[C@@H]1C=C[C@H](n3cc(C)c(=O)[nH]c3=O)O1)OC2 (stereo not given in full) | 7.3 µM | 1.9 h | 7.9 µM | 1 µM | 0.72 µM | 1.2 h | 3.7 h | – | < 0.1 h
Cc1cn([C@H]2C=C[C@@H](CO)O2)c(=O)[nH]c1=O [STAVUDINE] | 62 µM | – | 182 µM | 1.9 µM | 0.86 µM | – | – | – | –
